# Bioassay records deposited in PubChem BioAssay by several laboratories.
# NPY-Y2 antag: NPY-Y2 receptor antagonists, primary screen, cell-based; Neuropeptide Y receptor type 2 (Homo sapiens), P49146; NPY-Y2 expressing cells, antagonist mode; inhibition, % at 2.7 µM; actives 0.99% (n = 140,000); AID 793, 2007
# NPY Y1 blocker: NPY-Y1 receptor antagonists, primary screen, cell-based; inhibition, % at 3.6 µM; actives 1% (n = 200,000); Neuropeptide Y receptor type 1 (Homo sapiens), P25929; HEK293-CNG Y1 cells, membrane potential fluorescence; NPY at EC95, then isoproterenol;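 active means inhibition above the campaign mean inhibition of all tested compounds plus 3 SD, cut at about 20% in these data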
#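 Material: HEK293 Y1/CNG channel cell line; also added: NPY (25 nM), isoproterenol (1 µM), Ro 20-1724 (25 µM); doses: one concentration, 3.6 µM, in 0.4% DMSO; schedule: compound incubation 1 h at room temperature, readout 45 min post-stimulation; technique: membrane potential fluorescence; measure: fluorescence ratio normalized to % inhibition between controls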
# NPY2 pot ag: NPY-Y2 potentiators or agonists, primary screen, cell-based; Neuropeptide Y receptor type 2 (Homo sapiens), P49146; cells expressing NPY-Y2, potentiator/agonist read-out; activation, % at 3.6 µM; actives 0.45% (n = 220,000); AID 1359, 2008; in the data active means activation above about 27%;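 further: cells stimulated with NPY near EC25 plus isoproterenol at EC100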
# Measles CPE: compounds protecting cells from measles virus cytopathic effect, primary screen, measles RdRp inhibitor project, single point, MLSMR library, absorbance; Measles virus-infected cells, CPE protection; protection (pct of control), % at 4 µM; actives 1.5% (n = 140,000); AID 841, 2007; in the data active means protection mostly above about 24%, no sharp cut-off; inactive means mostly below about 26%
# NPY-Y1 PAM-ag: NPY-Y1 receptor potentiators or agonists, primary screen, cell-based; Neuropeptide Y receptor type 1 (Homo sapiens), P25929; activation, % at 3.6 µM; NPY-Y1 expressing cells, potentiator/agonist activation; actives 0.37% (n = 220,000); in the data active means activation above about 33%, passing the limit was not always enough;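 further: cells stimulated with NPY at EC10 then isoproterenol at EC100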
# Mdm2 ligase inh: MDM2-luciferase reporter signal enhancers, primary screen, MDM2 E3 ligase inhibitor project, cell-based, luminescence, 1536-well | signal enhancement, % at 5 µM | cell-based MDM2 ubiquitination luciferase reporter, 2 h; 0 = plate control, 100 = twice control, blank-subtracted | E3 ubiquitin-protein ligase Mdm2 (Homo sapiens), Q00987 | actives 0.11% (n = 210,000);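 active means signal enhancement of 30% or more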;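 further: luminescence tracks abundance of the self-degrading MDM2-luciferase fusion protein; higher signal means inhibition of MDM2 E3 ligase activity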
# Target sequence (Q00987 whole entry, looked up, the tested form may be a part): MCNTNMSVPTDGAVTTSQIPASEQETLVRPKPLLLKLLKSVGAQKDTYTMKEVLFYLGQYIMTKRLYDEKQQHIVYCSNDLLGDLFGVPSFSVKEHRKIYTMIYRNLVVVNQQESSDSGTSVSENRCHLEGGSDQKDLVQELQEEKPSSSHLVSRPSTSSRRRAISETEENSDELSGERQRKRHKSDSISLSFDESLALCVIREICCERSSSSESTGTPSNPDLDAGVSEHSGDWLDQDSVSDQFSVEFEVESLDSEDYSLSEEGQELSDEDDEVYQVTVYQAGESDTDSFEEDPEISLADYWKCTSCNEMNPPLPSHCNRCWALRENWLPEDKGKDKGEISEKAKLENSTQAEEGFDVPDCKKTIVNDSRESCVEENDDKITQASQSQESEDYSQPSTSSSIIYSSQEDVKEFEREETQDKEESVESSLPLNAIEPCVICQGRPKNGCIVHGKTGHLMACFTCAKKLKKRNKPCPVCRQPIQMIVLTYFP
#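 Assay system: mammalian cells stably expressing self-ubiquitinating, self-degrading MDM2 E3–luciferase fusion. Quantity: 2000 cells in each well. Medium: DMEM culture medium. Compound dosing: single-point 5 µM. Timing: cell settling 4 h, compound treatment 2 h, both 37 °C. Technique: luciferase luminescence. Read-out basis: percent signal gain over controls, blank-subtracted. Benchmarks: plate controls and plate blanks.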
# NPY1 antag conf: NPY-Y1 receptor antagonists, retest of hits, confirmation, HEK293-CNG cells, membrane potential fluorescence, triplicate. shares compounds with NPY Y1 blocker. cAMP; NPY challenge against isoproterenol-raised cAMP. inhibition, % at 3.6 µM. actives 21% (n = 1,200). AID 1254, 2008; in the data active means inhibition above about 20%
# NPY-Y2 antag ct: NPY-Y2 receptor antagonists, selectivity check, confirmation, counter-screen for NPY-Y1 antagonist project, HEK293-CNG cells, membrane potential fluorescence, triplicate | actives 28% (n = 1,200) | antagonism; cells given NPY, then isoproterenol | shares compounds with NPY Y1 blocker | inhibition, % at 3.6 µM
# A number is an active result; – = inactive; · = no result shown. A selection: hits, their analogues and other compounds. The true share with any hit is near 2.8%. Unless noted, no stated cut-off is given here; in the data, active means inhibition above about 17%; inactive means the rest.
SMILES,NPY-Y2 antag,NPY Y1 blocker,NPY2 pot ag,Measles CPE,NPY-Y1 PAM-ag,Mdm2 ligase inh,NPY1 antag conf,NPY-Y2 antag ct
COc1cc(/C=N/OCC(=O)Nc2ccc(OC(F)F)cc2)ccc1OCc1ccccc1,–,–,–,–,–,·,·,·
CCc1nc(N[C@@H](CC(C)C)C(=O)O)c2oc3ccccc3c2n1,–,26,–,–,–,–,–,23
CCC1CCCCN1S(=O)(=O)c1ccc(C(=O)Nc2nnc(-c3ccccc3Cl)o2)cc1 (stereo unspecified),–,–,–,–,–,–,·,·
CN(Cc1ccccc1)c1ccc(S(=O)(=O)N2CCC(C(=O)O)CC2)cc1[N+](=O)[O-],·,–,–,·,–,–,·,·
COc1cc(SC)ccc1C(=O)NCC1CCCO1 (stereo unspecified),–,–,–,–,–,–,·,·
COc1cc(C(=O)N/N=C/c2sccc2C)cc(OC)c1OC,·,50,–,·,–,–,–,–
Cc1cc2cc(C)c(NCCNC(=O)c3ccccc3F)nc2cc1C,·,32,–,·,–,·,–,29
CCOc1ccc(C(C)=O)cc1CSc1nnc(-c2cccs2)n1CC1CCCO1 (stereo unspecified),–,27,–,–,–,–,–,–
COCCN(Cc1cc2ccc(C)cc2n2nnnc12)Cc1nnnn1C(C)(C)C,–,–,–,–,–,·,·,·
COC(=O)c1cc2c(ccn2-c2ccc(F)cc2)n1CC(C)C,–,48.3,–,–,–,–,25.9,21.9
COC(=O)CNC(=O)c1cccc(F)c1,–,–,–,–,–,–,·,·
Cc1ccsc1/C=N/NC(=O)c1ccncc1,·,–,–,·,–,–,·,·
Cc1ccc(NC(=O)CSc2nc(N)c3c4c(sc3n2)CSC(C)(C)C4)cc1,–,–,–,–,–,–,·,·
Cc1ccc(SCCC(=O)OCn2nnc3ccccc3c2=O)cc1,·,22.8,–,·,–,–,–,–
COc1ccc(Oc2c(-c3ccc(O)cc3O)n[nH]c2C)cc1,–,83,–,·,–,–,35,–
Cc1ccc(C(=O)c2c(NC(=O)c3ccccc3C)sc(C)c2C)cc1,–,23,–,–,–,–,–,36
Cc1ccc(C(C[N+](=O)[O-])Sc2ccc(N)cc2)cc1 (stereo unspecified),·,·,–,·,–,–,·,·
CC(C)(C)n1nnnc1C(c1cccs1)N(Cc1ccccc1)Cc1cccnc1 (stereo unspecified),–,26,–,–,–,–,–,–
Cc1ccccc1CN(C)C(C)C(=O)Nc1ccccc1F (stereo unspecified),·,22.7,–,·,–,–,–,–
COC(=O)[C@@H]1CCCN1C(=O)CCc1nnc(CCC2CCCCC2)o1,·,–,–,·,–,–,·,·
CCCCCCCn1c(=O)c(C(=O)OC)c(N)c2ccccc21,·,·,–,·,–,–,·,·
CCCn1c(C(=O)OC)cc2c1ccn2-c1ccc(F)cc1,–,54.8,–,–,–,–,–,–
Cc1ccc(C(C)C)c(OCc2n[nH]c(=S)o2)c1,·,22.8,–,·,–,–,–,–
Cc1ccccc1N=C(NOCc1ccccc1)c1nonc1N,–,–,–,–,–,–,·,·
